Publication PMC4527528 (Chemistry & biology, 2015)
Values belong to the molecule of their own block, whether it stands above or below them.

What was measured:
ABHD4 [1] = target: T1, ABHD4 (Homo sapiens, UniProt Q8TB40); assay: ABPP-SILAC, in situ treatment of PC3 cells; assay type: cell-based; conditions: 4 h, FP-biotin probe
T1 sequence (Q8TB40 1-342): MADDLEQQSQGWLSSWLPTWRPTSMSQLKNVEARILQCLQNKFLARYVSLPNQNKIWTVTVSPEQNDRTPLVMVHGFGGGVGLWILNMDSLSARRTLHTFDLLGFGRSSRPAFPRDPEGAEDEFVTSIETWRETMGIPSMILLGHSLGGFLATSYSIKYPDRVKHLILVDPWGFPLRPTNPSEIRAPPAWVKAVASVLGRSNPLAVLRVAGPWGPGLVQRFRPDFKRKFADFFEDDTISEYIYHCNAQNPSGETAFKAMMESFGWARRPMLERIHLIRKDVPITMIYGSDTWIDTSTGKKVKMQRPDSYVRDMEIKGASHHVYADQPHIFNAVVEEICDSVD
Procedure, shortened: (§1)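 Heavy-isotope PC3 cells (RPMI plus serum, grown to confluency) get fresh medium with test compound; light cells get DMSO. Incubated 4 h at 37 °C, 5% CO2, then PBS-washed and sonicated in PBS. Proteomes (2 mg/mL) labelled with FP-biotin (2.5 µM, 1 h) or ABC45 (5 µM, 1 h), then CuAAC to biotin-azide. Heavy and light combined, streptavidin-enriched, trypsin-digested on bead, analysed by LC-MS/MS; SILAC ratios; two independent experiments.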

ABHD3 = target: T2, ABHD3 (Homo sapiens, UniProt Q8WU67); assay: ABPP-SILAC, in situ treatment of PC3 cells; assay type: cell-based; conditions: 4 h, FP-biotin probe
T2 sequence (Q8WU67 1-409): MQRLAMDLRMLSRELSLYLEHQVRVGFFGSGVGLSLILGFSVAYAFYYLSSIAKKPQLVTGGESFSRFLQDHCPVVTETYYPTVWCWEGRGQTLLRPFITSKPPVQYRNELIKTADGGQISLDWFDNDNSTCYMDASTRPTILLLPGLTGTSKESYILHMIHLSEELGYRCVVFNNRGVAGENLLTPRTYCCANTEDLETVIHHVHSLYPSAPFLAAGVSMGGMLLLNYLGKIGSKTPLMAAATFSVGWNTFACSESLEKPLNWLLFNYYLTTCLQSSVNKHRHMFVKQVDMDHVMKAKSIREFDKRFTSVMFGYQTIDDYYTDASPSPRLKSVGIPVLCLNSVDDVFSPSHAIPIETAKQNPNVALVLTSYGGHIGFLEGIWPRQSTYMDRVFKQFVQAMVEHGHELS
Procedure, shortened: as §1

ABHD4 [2] = target: T1, ABHD4; assay: Gel-based competitive ABPP; assay type: biochemical; conditions: combined transfected HEK293T lysate
PPT1 [3] = target: T3, PPT1 (Homo sapiens, UniProt P50897); assay: ABPP-SILAC with ABC45 probe, in situ treatment of PC3 cells; assay type: cell-based; conditions: 1 µM, 4 h, ABC45 probe (5 µM, 1 h)
T3 sequence (P50897 28-306): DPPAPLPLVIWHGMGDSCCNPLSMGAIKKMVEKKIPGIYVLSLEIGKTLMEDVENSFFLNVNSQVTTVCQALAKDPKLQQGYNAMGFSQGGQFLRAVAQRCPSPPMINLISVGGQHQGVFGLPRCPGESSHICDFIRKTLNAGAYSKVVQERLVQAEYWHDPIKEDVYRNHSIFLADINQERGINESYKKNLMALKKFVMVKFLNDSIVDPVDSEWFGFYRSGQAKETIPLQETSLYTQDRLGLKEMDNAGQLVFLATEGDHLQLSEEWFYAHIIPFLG
Procedure, shortened: as §1

PPT1 [4] = target: T3, PPT1; assay: In situ competitive ABPP; assay type: cell-based; conditions: transfected HEK293T cells
Procedure, shortened: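 HEK293T cells transiently transfected with human PPT1 are grown to confluency in DMEM plus serum. Treated in fresh medium with test compound or DMSO, 4 h, 37 °C, 5% CO2. Washed, sonicated in PBS, and lysates labelled with the ABC45 click probe. Rhodamine-azide added by CuAAC; PNGaseF deglycosylation for the blockade test; SDS-PAGE and in-gel fluorescence.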

Cytotoxicity = assay type: cell-based; conditions: read-out: cell toxicity IC50
endogenous PPT1 = target: T4, endogenous PPT1 (Homo sapiens, UniProt P50897); assay: MU-6S-Palm-βD-Glc substrate assay after in situ treatment of PC3 cells; assay type: cell-based; conditions: 500 nM, 4 h
T4 sequence (P50897 28-306): T3 sequence (P50897 28-306)
Procedure, shortened: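 PC3 cells (RPMI plus serum, confluent) treated in situ with test compound or DMSO for 4 h at 37 °C, 5% CO2, then washed and sonicated in PBS. Lysate PPT1 activity measured with MU-6S-Palm-βD-Glc: thioester hydrolysis, then sweet almond β-glucosidase releases 4-methylumbelliferone, read by fluorescence. Activity compared with DMSO controls; three independent experiments.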

PPT1 [5] = target: T5, PPT1 (Mus musculus, UniProt O88531); assay: In vivo gel-based ABPP of mouse tissues; conditions: C57BL6 mice, intraperitoneal, 4 h, central and peripheral tissues
T5 sequence (O88531 28-306): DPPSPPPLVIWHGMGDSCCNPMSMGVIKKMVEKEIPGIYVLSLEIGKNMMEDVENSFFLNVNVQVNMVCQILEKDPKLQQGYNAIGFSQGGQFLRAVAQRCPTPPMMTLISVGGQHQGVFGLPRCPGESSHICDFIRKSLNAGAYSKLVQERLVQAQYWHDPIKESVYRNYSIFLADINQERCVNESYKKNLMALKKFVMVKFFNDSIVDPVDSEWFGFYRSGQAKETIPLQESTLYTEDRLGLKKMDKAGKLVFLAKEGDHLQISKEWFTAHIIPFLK
Procedure, shortened: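 C57Bl/6 mice dosed intraperitoneally across 1–40 mg/kg in saline/ethanol/emulphor 18:1:1 (v/v/v), or vehicle. After 4 h, isoflurane anaesthesia, cervical dislocation and tissue harvest. Tissue proteomes (1 mg/mL) labelled with ABC45 (1 µM, 60 min) and rhodamine-azide by CuAAC, PNGaseF-treated after labelling, resolved by SDS-PAGE and scanned for fluorescence.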

serine hydrolases = assay: ABPP-SILAC serine hydrolase selectivity profile in PC3 cells; assay type: cell-based, human; conditions: PC3 cells in situ, 1 or 0.1 µM, 4 h; ABHD6 and CPVL
Procedure, shortened: as §1

ABHD4 [6] = target: T1, ABHD4; assay type: biochemical; conditions: in vitro, lysates from ABHD4-transfected HEK293T cells

inhibition of ABHD4 (ABHD4 [1]; 0.5 µM): inhibit both ABHD3 and ABHD4
inhibition of ABHD3 (ABHD3; 0.5 µM): inhibit both ABHD3 and ABHD4
Structure (SMILES): O=C(ON1C(=O)C2CN(Cc3ccc(Oc4ccccc4)cc3)CCN2C1=O)N1CCC(c2ccccc2)CC1 (centres unmarked) [ABC47]

inhibition of ABHD4 (ABHD4 [1]; 1 µM): completely inhibited
inhibition of ABHD3 (ABHD3; 1 µM): ~ 80%
inhibition of PPT1 (PPT1 [3]): more than 90%
blockade of ABC45 reactivity of recombinant human PPT1 (PPT1 [4]; 5 µM, 4 h): blocked
Structure (SMILES): COc1ccc(N2CCN(C(=O)ON3C(=O)C4CN(Cc5ccc(Oc6ccccc6)cc5)CCN4C3=O)CC2)cc1 (centres unmarked) [ABC34]
preference for ABHD4 over ABHD3 (ABHD4 [2]): preferentially inhibited ABHD4 over ABHD3

4-MU-6S-Palm-βD-Glc hydrolysis activity compared to DMSO-treated control cells (endogenous PPT1): substantial reductions
reduction in endogenous PPT1 activity (endogenous PPT1): 90%
dose producing near-complete blockade of PPT1 (PPT1 [5]): 1 to 5 mg/kg
in situ inhibition of hPPT1 (PPT1 [4]; 200 nM): complete inhibition
Structure (SMILES): COc1ccc(N2CCN(C(=O)ON3C(=O)C4CN(CC5CCN(Cc6ccccc6)CC5)CCN4C3=O)CC2)cc1 (centres unmarked) [ABC44]
IC50 (Cytotoxicity): > 50 µM
cross-reactive serine hydrolase activities (serine hydrolases): two of the >40 quantified SH activities
effect on NAPE hydrolysis activity of ABHD4 (ABHD4 [6]): neither ABC44 (17) nor the LYPLA1/2 inhibitor JJH254 (7) altered
